ChEMBL document CHEMBL5058577, “EUbOPEN Chemogenomics Library 2 (Multiplex)” (2022)

System: U2OS
Assay: Multiplex assay against U2OS
Assay type: toxicity, cell-based
Settings: human
How it was run: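 Cells stained live at seeding with Hoechst33342, BioTracker Green Microtubule Cytoskeleton Dye, MitoTracker Red and Annexin V Alexa Fluor 680 were imaged on a CQ1 microscope at 37°C and 5% CO2 after compound addition. Their classification by CellPathfinder machine-learning gating ran from Hoechst high-intensity objects versus normal cells, to healthy, pyknosed or fragmented nuclei among normal cells, to mitotic or apoptotic among pyknosed cells. Tubulin, mitochondrial-mass and membrane-permeability phenotypes are per cents of healthy-nucleus cells.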

[1] = 12 h, 1 µM, compound concentration 1 uM, replicate 1
[2] = 12 h, 1 µM, compound concentration 1 uM, replicate 2
[3] = 12 h, 10 µM, compound concentration 10 uM, replicate 1
[4] = 12 h, 10 µM, compound concentration 10 uM, replicate 2
[5] = 24 h, 1 µM, compound concentration 1 uM, replicate 1
[6] = 24 h, 1 µM, compound concentration 1 uM, replicate 2
[7] = 24 h, 10 µM, compound concentration 10 uM, replicate 1
[8] = 24 h, 10 µM, compound concentration 10 uM, replicate 2
[9] = 48 h, 1 µM, compound concentration 1 uM, replicate 1
[10] = 48 h, 1 µM, compound concentration 1 uM, replicate 2
[11] = 48 h, 10 µM, compound concentration 10 uM, replicate 1
[12] = 48 h, 10 µM, compound concentration 10 uM, replicate 2

SMILES: O=c1nc2[nH]c3ccccc3nc-2c(=O)[nH]1 [ALLOXAZINE]
- Population Apoptotic (%) [1]: 70%
- Population Fragmented Nuclei (%) [1]: 25%
- Population Healthy Nuclei (%) [1]: 61%
- Population Hoechst High Intensity Objects (%) [1]: 2%
- Population Membrane Permeable-Phenotype (%) [1]: 5%
- Population Mitochondria Different-Phenotype (%) [1]: 0%
- Population Mitotic Cells (%) [1]: 29%
- Population Normal (%) [1]: 97%
- Population Pyknosed Nuclei (%) [1]: 12%
- Population Tubulin-Different-Phenotype (%) [1]: 3%
- Total Cell Count [1]: 195
- Population Apoptotic (%) [2]: 75%
- Population Fragmented Nuclei (%) [2]: 15%
- Population Healthy Nuclei (%) [2]: 74%
- Population Mitochondria Different-Phenotype (%) [2]: 5%
- Population Mitotic Cells (%) [2]: 25%
- Population Pyknosed Nuclei (%) [2]: 10%
- Total Cell Count [2]: 122
- Population Apoptotic (%) [3]: 86%
- Population Fragmented Nuclei (%) [3]: 33%
- Population Healthy Nuclei (%) [3]: 59%
- Population Hoechst High Intensity Objects (%) [3]: 0%
- Population Membrane Permeable-Phenotype (%) [3]: 7%
- Population Mitochondria Different-Phenotype (%) [3]: 0%
- Population Mitotic Cells (%) [3]: 13%
- Population Normal (%) [3]: 99%
- Population Pyknosed Nuclei (%) [3]: 7%
- Population Tubulin-Different-Phenotype (%) [3]: 1%
- Total Cell Count [3]: 212
- Population Apoptotic (%) [4]: 88%
- Population Fragmented Nuclei (%) [4]: 13%
- Population Healthy Nuclei (%) [4]: 78%
- Population Hoechst High Intensity Objects (%) [4]: 1%
- Population Mitochondria Different-Phenotype (%) [4]: 5%
- Population Mitotic Cells (%) [4]: 11%
- Population Normal (%) [4]: 98%
- Population Tubulin-Different-Phenotype (%) [4]: 3%
- Total Cell Count [4]: 119
- Population Apoptotic (%) [5]: 73%
- Population Fragmented Nuclei (%) [5]: 24%
- Population Healthy Nuclei (%) [5]: 66%
- Population Hoechst High Intensity Objects (%) [5]: 1%
- Population Membrane Permeable-Phenotype (%) [5]: 4%
- Population Mitochondria Different-Phenotype (%) [5]: 1%
- Population Mitotic Cells (%) [5]: 26%
- Population Normal (%) [5]: 98%
- Population Pyknosed Nuclei (%) [5]: 8%
- Population Tubulin-Different-Phenotype (%) [5]: 2%
- Total Cell Count [5]: 261
- Population Apoptotic (%) [6]: 57%
- Population Fragmented Nuclei (%) [6]: 16%
- Population Healthy Nuclei (%) [6]: 74%
- Population Hoechst High Intensity Objects (%) [6]: 2%
- Population Membrane Permeable-Phenotype (%) [6]: 5%
- Population Mitochondria Different-Phenotype (%) [6]: 5%
- Population Mitotic Cells (%) [6]: 42%
- Population Normal (%) [6]: 97%
- Population Pyknosed Nuclei (%) [6]: 9%
- Total Cell Count [6]: 146
- Population Apoptotic (%) [7]: 78%
- Population Fragmented Nuclei (%) [7]: 30%
- Population Healthy Nuclei (%) [7]: 61%
- Population Hoechst High Intensity Objects (%) [7]: 0%
- Population Membrane Permeable-Phenotype (%) [7]: 8%
- Population Mitochondria Different-Phenotype (%) [7]: 2%
- Population Mitotic Cells (%) [7]: 21%
- Population Normal (%) [7]: 99%
- Population Pyknosed Nuclei (%) [7]: 8%
- Population Tubulin-Different-Phenotype (%) [7]: 2%
- Total Cell Count [7]: 237
- Population Apoptotic (%) [8]: 75%
- Population Fragmented Nuclei (%) [8]: 16%
- Population Healthy Nuclei (%) [8]: 80%
- Population Hoechst High Intensity Objects (%) [8]: 2%
- Population Membrane Permeable-Phenotype (%) [8]: 5%
- Population Mitochondria Different-Phenotype (%) [8]: 4%
- Population Mitotic Cells (%) [8]: 25%
- Population Normal (%) [8]: 97%
- Population Pyknosed Nuclei (%) [8]: 2%
- Population Tubulin-Different-Phenotype (%) [8]: 3%
- Total Cell Count [8]: 148
- Population Apoptotic (%) [9]: 84%
- Population Fragmented Nuclei (%) [9]: 19%
- Population Healthy Nuclei (%) [9]: 71%
- Population Hoechst High Intensity Objects (%) [9]: 1%
- Population Membrane Permeable-Phenotype (%) [9]: 1%
- Population Mitochondria Different-Phenotype (%) [9]: 1%
- Population Mitotic Cells (%) [9]: 15%
- Population Normal (%) [9]: 98%
- Population Pyknosed Nuclei (%) [9]: 9%
- Population Tubulin-Different-Phenotype (%) [9]: 1%
- Total Cell Count [9]: 362
- Population Apoptotic (%) [10]: 76%
- Population Fragmented Nuclei (%) [10]: 18%
- Population Healthy Nuclei (%) [10]: 72%
- Population Hoechst High Intensity Objects (%) [10]: 6%
- Population Membrane Permeable-Phenotype (%) [10]: 4%
- Population Mitochondria Different-Phenotype (%) [10]: 2%
- Population Mitotic Cells (%) [10]: 23%
- Population Normal (%) [10]: 93%
- Population Pyknosed Nuclei (%) [10]: 8%
- Population Tubulin-Different-Phenotype (%) [10]: 2%
- Total Cell Count [10]: 207
- Population Apoptotic (%) [11]: 90%
- Population Fragmented Nuclei (%) [11]: 26%
- Population Healthy Nuclei (%) [11]: 66%
- Population Hoechst High Intensity Objects (%) [11]: 1%
- Population Membrane Permeable-Phenotype (%) [11]: 5%
- Population Mitochondria Different-Phenotype (%) [11]: 1%
- Population Mitotic Cells (%) [11]: 9%
- Population Normal (%) [11]: 98%
- Population Pyknosed Nuclei (%) [11]: 6%
- Population Tubulin-Different-Phenotype (%) [11]: 2%
- Total Cell Count [11]: 321
- Population Apoptotic (%) [12]: 76%
- Population Fragmented Nuclei (%) [12]: 12%
- Population Healthy Nuclei (%) [12]: 79%
- Population Membrane Permeable-Phenotype (%) [12]: 3%
- Population Mitotic Cells (%) [12]: 23%
- Population Pyknosed Nuclei (%) [12]: 8%
- Total Cell Count [12]: 210

SMILES: CCCCC[C@H](O)/C=C/[C@H]1[C@H](O)CC(=O)[C@@H]1CCCCCCC(=O)O [ALPROSTADIL]
- Population Apoptotic (%) [1]: 100%
- Population Fragmented Nuclei (%) [1]: 31%
- Population Healthy Nuclei (%) [1]: 62%
- Population Hoechst High Intensity Objects (%) [1]: 1%
- Population Membrane Permeable-Phenotype (%) [1]: 4%
- Population Mitochondria Different-Phenotype (%) [1]: 2%
- Population Mitotic Cells (%) [1]: 0%
- Population Normal (%) [1]: 98%
- Population Pyknosed Nuclei (%) [1]: 6%
- Population Tubulin-Different-Phenotype (%) [1]: 2%
- Total Cell Count [1]: 219
- Population Apoptotic (%) [2]: 77%
- Population Fragmented Nuclei (%) [2]: 11%
- Population Healthy Nuclei (%) [2]: 81%
- Population Hoechst High Intensity Objects (%) [2]: 0%
- Population Membrane Permeable-Phenotype (%) [2]: 9%
- Population Mitochondria Different-Phenotype (%) [2]: 5%
- Population Mitotic Cells (%) [2]: 22%
- Population Normal (%) [2]: 100%
- Population Tubulin-Different-Phenotype (%) [2]: 6%
- Total Cell Count [2]: 132
- Population Apoptotic (%) [3]: 71%
- Population Fragmented Nuclei (%) [3]: 23%
- Population Healthy Nuclei (%) [3]: 69%
- Population Hoechst High Intensity Objects (%) [3]: 1%
- Population Membrane Permeable-Phenotype (%) [3]: 1%
- Population Mitochondria Different-Phenotype (%) [3]: 0%
- Population Mitotic Cells (%) [3]: 28%
- Population Normal (%) [3]: 98%
- Population Pyknosed Nuclei (%) [3]: 6%
- Population Tubulin-Different-Phenotype (%) [3]: 0%
- Total Cell Count [3]: 222
- Population Apoptotic (%) [4]: 77%
- Population Fragmented Nuclei (%) [4]: 15%
- Population Healthy Nuclei (%) [4]: 75%
- Population Hoechst High Intensity Objects (%) [4]: 2%
- Population Membrane Permeable-Phenotype (%) [4]: 5%
- Population Mitochondria Different-Phenotype (%) [4]: 3%
- Population Mitotic Cells (%) [4]: 22%
- Population Normal (%) [4]: 97%
- Population Pyknosed Nuclei (%) [4]: 8%
- Population Tubulin-Different-Phenotype (%) [4]: 5%
- Total Cell Count [4]: 104
- Population Apoptotic (%) [5]: 91%
- Population Fragmented Nuclei (%) [5]: 25%
- Population Healthy Nuclei (%) [5]: 65%
- Population Hoechst High Intensity Objects (%) [5]: 1%
- Population Membrane Permeable-Phenotype (%) [5]: 5%
- Population Mitochondria Different-Phenotype (%) [5]: 2%
- Population Mitotic Cells (%) [5]: 8%
- Population Normal (%) [5]: 98%
- Population Pyknosed Nuclei (%) [5]: 9%
- Population Tubulin-Different-Phenotype (%) [5]: 3%
- Total Cell Count [5]: 263
- Population Apoptotic (%) [6]: 87%
- Population Fragmented Nuclei (%) [6]: 14%
- Population Healthy Nuclei (%) [6]: 75%
- Population Hoechst High Intensity Objects (%) [6]: 0%
- Population Membrane Permeable-Phenotype (%) [6]: 8%
- Population Mitochondria Different-Phenotype (%) [6]: 4%
- Population Mitotic Cells (%) [6]: 12%
- Population Normal (%) [6]: 99%
- Total Cell Count [6]: 166
- Population Apoptotic (%) [7]: 94%
- Population Fragmented Nuclei (%) [7]: 19%
- Population Healthy Nuclei (%) [7]: 74%
- Population Hoechst High Intensity Objects (%) [7]: 1%
- Population Membrane Permeable-Phenotype (%) [7]: 5%
- Population Mitochondria Different-Phenotype (%) [7]: 0%
- Population Mitotic Cells (%) [7]: 5%
- Population Normal (%) [7]: 98%
- Population Pyknosed Nuclei (%) [7]: 6%
- Population Tubulin-Different-Phenotype (%) [7]: 3%
- Total Cell Count [7]: 271
- Population Apoptotic (%) [8]: 100%
- Population Fragmented Nuclei (%) [8]: 12%
- Population Healthy Nuclei (%) [8]: 76%
- Population Hoechst High Intensity Objects (%) [8]: 0%
- Population Membrane Permeable-Phenotype (%) [8]: 4%
- Population Mitochondria Different-Phenotype (%) [8]: 2%
- Population Mitotic Cells (%) [8]: 0%
- Population Normal (%) [8]: 99%
- Population Pyknosed Nuclei (%) [8]: 10%
- Population Tubulin-Different-Phenotype (%) [8]: 1%
- Total Cell Count [8]: 131
- Population Apoptotic (%) [9]: 87%
- Population Fragmented Nuclei (%) [9]: 22%
- Population Healthy Nuclei (%) [9]: 68%
- Population Hoechst High Intensity Objects (%) [9]: 2%
- Population Membrane Permeable-Phenotype (%) [9]: 4%
- Population Mitochondria Different-Phenotype (%) [9]: 2%
- Population Mitotic Cells (%) [9]: 12%
- Population Normal (%) [9]: 97%
- Population Pyknosed Nuclei (%) [9]: 9%
- Population Tubulin-Different-Phenotype (%) [9]: 2%
- Total Cell Count [9]: 367
- Population Apoptotic (%) [10]: 95%
- Population Fragmented Nuclei (%) [10]: 18%
- Population Healthy Nuclei (%) [10]: 71%
- Population Hoechst High Intensity Objects (%) [10]: 3%
- Population Membrane Permeable-Phenotype (%) [10]: 6%
- Population Mitochondria Different-Phenotype (%) [10]: 5%
- Population Mitotic Cells (%) [10]: 4%
- Population Normal (%) [10]: 96%
- Population Tubulin-Different-Phenotype (%) [10]: 6%
- Total Cell Count [10]: 236
- Population Apoptotic (%) [11]: 88%
- Population Fragmented Nuclei (%) [11]: 13%
- Population Healthy Nuclei (%) [11]: 76%
- Population Hoechst High Intensity Objects (%) [11]: 0%
- Population Membrane Permeable-Phenotype (%) [11]: 4%
- Population Mitochondria Different-Phenotype (%) [11]: 0%
- Population Mitotic Cells (%) [11]: 11%
- Population Normal (%) [11]: 99%
- Population Pyknosed Nuclei (%) [11]: 10%
- Population Tubulin-Different-Phenotype (%) [11]: 3%
- Total Cell Count [11]: 362
- Population Apoptotic (%) [12]: 100%
- Population Fragmented Nuclei (%) [12]: 11%
- Population Healthy Nuclei (%) [12]: 77%
- Population Hoechst High Intensity Objects (%) [12]: 2%
- Population Membrane Permeable-Phenotype (%) [12]: 6%
- Population Mitochondria Different-Phenotype (%) [12]: 1%
- Population Mitotic Cells (%) [12]: 0%
- Population Normal (%) [12]: 97%
- Population Tubulin-Different-Phenotype (%) [12]: 4%
- Total Cell Count [12]: 165
